Source: ChEMBL document CHEMBL3352401, “Synthesis and antiviral activity of new phenylimidazopyridines and N-benzylidenequinolinamines derived by molecular simplification of phenylimidazo[4,5-g]quinolines” (Eur J Med Chem, 2014)

Key:
[1] = Antiviral activity against Bovine viral diarrhea virus 1-NADL ATCC VR-534 infected in MDBK cells assessed as protection from virus-induced cytopathogenicity after 3 to 4 days by MTT method; assay type: functional, cell-based; conditions: Bovine viral diarrhea virus isolates and strains, ATCC VR-534, MDBK
Summary of the method: (§1)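 Confluent monolayers grown overnight (BHK-21 at 5×10⁴ cells/well for YFV and Reo-1; MDBK at 3×10⁴ cells/well for BVDV). Infection at m.o.i. 0.01 for 2 h in maintenance MEM-Earle with 0.5% inactivated FBS, then serial compound dilutions added. Viability read by MTT after 3–4 days at 37 °C. EC50 taken from linear regression against untreated controls.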

[2] = Cytotoxicity against mock-infected bovine MDBK cells assessed as reduction in proliferation after 72 hrs by MTT method; assay type: cell-based, Bos taurus; conditions: cattle
Summary of the method: (§2)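 MDBK and BHK cells seeded at 6 × 10⁵ and 1 × 10⁶ cells/mL respectively. Medium was MEM-Earle with L-glutamine, 1 mM pyruvate and kanamycin, plus 10% horse serum (MDBK) or 10% FBS (BHK). Cells exposed to serial compound dilutions at 37 °C, 5% CO₂; MTT viability read at 72 h. CC50 by linear regression versus untreated controls.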

[3] = Cytotoxicity against mock-infected human MT4 cells assessed as reduction in proliferation after 96 hrs by MTT method; assay type: cell-based
Summary of the method: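 Exponentially growing MT-4 cells seeded at 1 × 10⁵ cells/mL in RPMI-1640 with 10% FBS, penicillin and streptomycin. Held 96 h at 37 °C, 5% CO₂ with or without serial compound dilutions; viability by MTT. Compounds dissolved in DMSO at 100 mM stock, then diluted in medium. CC50 by linear regression.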

[4] = system: Human immunodeficiency virus 1; test: Antiviral activity against HIV-13B infected in MT4 cells assessed as protection from virus-induced cytopathogenicity after 4 days by MTT method; assay type: functional, organism-based; conditions: Human immunodeficiency virus 1, 3B, MT4, 96 h
Summary of the method: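 HIV-1 IIIB, taken from persistently infected H9/IIIB supernatant. MT-4 cells (1×10⁴/well) in RPMI with serial compound dilutions, infected with 100 CCID50 (m.o.i. 0.01). Viability by MTT after 4 days at 37 °C. EC50 = 50% protection from cytopathogenicity, by linear regression against untreated controls. Compounds kept as 100 mM DMSO stocks, diluted in medium.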

[5] = Cytotoxicity against mock-infected hamster BHK21 cells assessed as reduction in proliferation after 72 hrs by MTT method; assay type: cell-based, Mesocricetus auratus, BHK-21; summary of the method: as §2
Yellow fever virus = test: Antiviral activity against Yellow fever virus 17D Stamaril Pasteur J07B01 infected in BHK21 cells assessed as protection from virus-induced cytopathogenicity after 3 to 4 days by MTT method; assay type: functional, cell-based; conditions: Stamaril Pasteur J07B01, BHK-21; summary of the method: as §1
[6] = Antiviral activity against Simian virus 12 3651 (ATCC VR- 214) infected in BHK21 cells assessed as protection from virus-induced cytopathogenicity after 3 to 4 days by MTT method; assay type: functional, cell-based; conditions: BHK-21; summary of the method: as §1
[7] = Cytotoxicity against mock-infected African green monkey Vero 76 cells assessed as reduction in proliferation after 48 to 96 hrs by MTT method; assay type: cell-based; conditions: chlorocebus sabaeus, Vero 76 cells (mock-infected)
Summary of the method: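 Vero-76 cells seeded at 4 × 10⁵ cells/mL in D-MEM with L-glutamine, kanamycin and 10% FBS. Incubated at 37 °C, 5% CO₂, with or without serial dilutions of compound; viability read by MTT after 48–96 h. Run in parallel with antiviral assays. CC50 obtained by linear regression of % of untreated control.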

Coxsackievirus B5 = test: Antiviral activity against Coxsackievirus B5 Faulkner (ATCC VR-185) infected in Vero 76 cells after 3 days by plaque reduction assays; assay type: functional, organism-based; conditions: Enterovirus B, Vero 76, 72 h
[8] = system: Human poliovirus 1 strain Sabin; test: Antiviral activity against Poliovirus 1 strain Sabin ATCC VR-1562 infected in Vero 76 cells after 2 days by plaque reduction assays; assay type: functional, organism-based; conditions: Enterovirus C, ATCC VR-1562, Vero 76, 48 h
[9] = Antiviral activity against Human respiratory syncytial virus A2 ATCC VR-1540 infected in Vero 76 cells after 5 days by plaque reduction assays; assay type: functional, cell-based; conditions: ATCC VR-1540, Vero 76, 120 h
[10] = system: Vesicular stomatitis Indiana virus; test: Antiviral activity against Vesicular stomatitis Indiana virus ATCC VR 158 infected in Vero 76 cells after 2 days by plaque reduction assays; assay type: functional, organism-based; conditions: ATCC VR 158, Vero 76, 48 h
[11] = Antiviral activity against Vaccinia virus Lister ATCC VR-1549 infected in Vero 76 cells after 3 days by plaque reduction assays; assay type: functional, cell-based; conditions: ATCC VR-1549, Vero 76, 72 h
Human alphaherpesvirus 1 = test: Antiviral activity against Human herpesvirus 1 strain KOS ATCC VR- 1493 infected in Vero 76 cells after 3 days by plaque reduction assays; assay type: functional, organism-based; conditions: Human alphaherpesvirus 1, KOS ATCC VR1493, Vero 76, 72 h

In the case of O=[N+]([O-])c1ccc(-c2nc3cc4cccnc4c(Cl)c3[nH]2)cc1, the EC50 [1] is reported as 1.2 µM, the CC50 at 72 h [2] is reported as > 100 µM and the CC50 at 96 h [3] is reported as > 100 µM. The EC50 [4] was > 100 µM, the CC50 at 72 h [5] was > 100 µM and the EC50 (Yellow fever virus) was > 100 µM. For the same molecule, the EC50 [6] was > 100 µM, the CC50 [7] was > 100 µM and the EC50 (Coxsackievirus B5) was > 100 µM. The EC50 [8] was > 100 µM, the EC50 [9] was > 100 µM and the EC50 [10] was > 100 µM. For the same molecule, the EC50 [11] was > 100 µM and the EC50 (Human alphaherpesvirus 1) was > 44 µM.
In the case of N#Cc1ccc(-c2nc3cccnc3[nH]2)cc1, the EC50 [1] is reported as > 100 µM, the CC50 at 72 h [2] is reported as > 100 µM and the CC50 at 96 h [3] is reported as > 100 µM. For the same molecule, the EC50 [4] was > 100 µM, the CC50 at 72 h [5] was > 100 µM and the EC50 (Yellow fever virus) was > 100 µM. The EC50 [6] was > 100 µM, the CC50 [7] was > 100 µM and the EC50 (Coxsackievirus B5) was > 100 µM. For the same molecule, the EC50 [8] was > 100 µM, the EC50 [9] was > 100 µM and the EC50 [10] was > 100 µM. For the same molecule, the EC50 [11] was > 100 µM and the EC50 (Human alphaherpesvirus 1) was > 100 µM.
In the case of CC(=O)c1ccc(-c2nc3cccnc3[nH]2)cc1, the EC50 [1] is reported as 65 µM, the CC50 at 72 h [2] is reported as > 100 µM and the CC50 at 96 h [3] is reported as > 100 µM. For the same molecule, the EC50 [4] was > 100 µM, the CC50 at 72 h [5] was > 100 µM and the EC50 (Yellow fever virus) was > 100 µM. The EC50 [6] was > 100 µM, the CC50 [7] was > 100 µM and the EC50 (Coxsackievirus B5) was > 100 µM. For the same molecule, the EC50 [8] was > 100 µM, the EC50 [9] was > 100 µM and the EC50 [10] was > 100 µM. For the same molecule, the EC50 [11] was > 100 µM and the EC50 (Human alphaherpesvirus 1) was > 100 µM.
With CC(=O)c1ccc(-c2nc3cc(Br)cnc3[nH]2)cc1 the EC50 [1] was > 100 µM, the CC50 at 72 h [2] was > 100 µM and the CC50 at 96 h [3] was 28 µM. For the same molecule, the EC50 [4] was 28 µM, the CC50 at 72 h [5] was > 100 µM and the EC50 (Yellow fever virus) was > 100 µM. For the same molecule, the EC50 [6] was > 100 µM, the CC50 [7] was 50 µM and the EC50 (Coxsackievirus B5) was > 50 µM. For the same molecule, the EC50 [8] was > 50 µM, the EC50 [9] was > 50 µM and the EC50 [10] was > 50 µM. For the same molecule, the EC50 [11] was > 50 µM and the EC50 (Human alphaherpesvirus 1) was > 50 µM.
For FC(F)(F)c1ccc(-c2nc3cccnc3[nH]2)cc1, the EC50 [1] was > 100 µM, the CC50 at 72 h [2] was > 100 µM and the CC50 at 96 h [3] was > 100 µM. The EC50 [4] was > 100 µM, the CC50 at 72 h [5] was > 100 µM and the EC50 (Yellow fever virus) was > 100 µM. The EC50 [6] was > 100 µM, the CC50 [7] was > 100 µM and the EC50 (Coxsackievirus B5) was 18 µM. The EC50 [8] was > 100 µM, the EC50 [9] was > 100 µM and the EC50 [10] was > 100 µM. The EC50 [11] was > 100 µM and the EC50 (Human alphaherpesvirus 1) was > 100 µM.
In the case of FC(F)(F)c1ccc(-c2nc3cc(Br)cnc3[nH]2)cc1, the EC50 [1] is reported as > 100 µM, the CC50 at 72 h [2] is reported as > 100 µM and the CC50 at 96 h [3] is reported as > 100 µM. The EC50 [4] was > 100 µM, the CC50 at 72 h [5] was > 100 µM and the EC50 (Yellow fever virus) was > 100 µM. The EC50 [6] was > 100 µM, the CC50 [7] was > 100 µM and the EC50 (Coxsackievirus B5) was > 100 µM. The EC50 [8] was > 100 µM, the EC50 [9] was > 100 µM and the EC50 [10] was > 100 µM. The EC50 [11] was 4 µM and the EC50 (Human alphaherpesvirus 1) was > 100 µM.
With c1cnc2[nH]c(-c3ccoc3)nc2c1 the EC50 [1] was > 100 µM, the CC50 at 72 h [2] was > 100 µM and the CC50 at 96 h [3] was > 100 µM. For the same molecule, the EC50 [4] was > 100 µM, the CC50 at 72 h [5] was > 100 µM and the EC50 (Yellow fever virus) was > 100 µM. The EC50 [6] was > 100 µM, the CC50 [7] was > 100 µM and the EC50 (Coxsackievirus B5) was > 100 µM. For the same molecule, the EC50 [8] was > 100 µM, the EC50 [9] was > 100 µM and the EC50 [10] was > 100 µM. For the same molecule, the EC50 [11] was > 100 µM and the EC50 (Human alphaherpesvirus 1) was > 100 µM.
Work on Brc1cnc2[nH]c(-c3ccoc3)nc2c1 yielded an EC50 [1] of 40 µM, a CC50 at 72 h [2] of 40 µM and a CC50 at 96 h [3] of 20 µM. The EC50 [4] was 20 µM, the CC50 at 72 h [5] was > 100 µM and the EC50 (Yellow fever virus) was > 100 µM. For the same molecule, the EC50 [6] was > 100 µM, the CC50 [7] was 40 µM and the EC50 (Coxsackievirus B5) was > 40 µM. For the same molecule, the EC50 [8] was > 40 µM, the EC50 [9] was > 40 µM and the EC50 [10] was > 40 µM. For the same molecule, the EC50 [11] was > 40 µM and the EC50 (Human alphaherpesvirus 1) was > 40 µM.
In the case of c1cnc2[nH]c(C3CCCCC3)nc2c1, the EC50 [1] is reported as > 100 µM, the CC50 at 72 h [2] is reported as > 100 µM and the CC50 at 96 h [3] is reported as > 100 µM. The EC50 [4] was > 100 µM, the CC50 at 72 h [5] was > 100 µM and the EC50 (Yellow fever virus) was > 100 µM. For the same molecule, the EC50 [6] was > 100 µM, the CC50 [7] was > 100 µM and the EC50 (Coxsackievirus B5) was 86 µM. The EC50 [8] was > 100 µM, the EC50 [9] was > 100 µM and the EC50 [10] was > 100 µM. The EC50 [11] was > 100 µM and the EC50 (Human alphaherpesvirus 1) was > 100 µM.
For Brc1cnc2[nH]c(C3CCCCC3)nc2c1, the EC50 [1] was > 100 µM, the CC50 at 72 h [2] was > 100 µM and the CC50 at 96 h [3] was > 100 µM. For the same molecule, the EC50 [4] was > 100 µM, the CC50 at 72 h [5] was > 100 µM and the EC50 (Yellow fever virus) was > 100 µM. For the same molecule, the EC50 [6] was > 100 µM, the CC50 [7] was > 100 µM and the EC50 (Coxsackievirus B5) was 20 µM. The EC50 [8] was > 100 µM, the EC50 [9] was > 100 µM and the EC50 [10] was > 100 µM. For the same molecule, the EC50 [11] was 16 µM and the EC50 (Human alphaherpesvirus 1) was > 100 µM.
For N#Cc1ccc(-c2nc3ccncc3[nH]2)cc1, the EC50 [1] was 9 µM, the CC50 at 72 h [2] was > 100 µM and the CC50 at 96 h [3] was > 100 µM. The EC50 [4] was > 100 µM, the CC50 at 72 h [5] was > 100 µM and the EC50 (Yellow fever virus) was > 100 µM. The EC50 [6] was > 100 µM, the CC50 [7] was > 100 µM and the EC50 (Coxsackievirus B5) was > 100 µM. The EC50 [8] was > 100 µM, the EC50 [9] was > 100 µM and the EC50 [10] was > 100 µM. The EC50 [11] was 56 µM and the EC50 (Human alphaherpesvirus 1) was > 100 µM.
